Assay results taken from ChEMBL document CHEMBL1126752, “Synthesis and biological activity of cis-(3aR)-(-)-2,3,3a,4,5,9b-hexahydro- 3-propyl-1H-benz[e]indole-9-carboxamide: a potent and selective 5-HT1A receptor agonist with good oral availability” (J Med Chem, 1993).
Calls of active or inactive are those of the source. No cut-off for these calls is given here.

Tests used:
[1] = target: T1, 5-hydroxytryptamine receptor 1A (Homo sapiens, UniProt P08908); assay: Binding affinity against [3H]8-OH-DPAT-labeled 5-hydroxytryptamine 1A receptor sites in cloned CHO cells; type: cell-based
T1 sequence (P08908 whole entry): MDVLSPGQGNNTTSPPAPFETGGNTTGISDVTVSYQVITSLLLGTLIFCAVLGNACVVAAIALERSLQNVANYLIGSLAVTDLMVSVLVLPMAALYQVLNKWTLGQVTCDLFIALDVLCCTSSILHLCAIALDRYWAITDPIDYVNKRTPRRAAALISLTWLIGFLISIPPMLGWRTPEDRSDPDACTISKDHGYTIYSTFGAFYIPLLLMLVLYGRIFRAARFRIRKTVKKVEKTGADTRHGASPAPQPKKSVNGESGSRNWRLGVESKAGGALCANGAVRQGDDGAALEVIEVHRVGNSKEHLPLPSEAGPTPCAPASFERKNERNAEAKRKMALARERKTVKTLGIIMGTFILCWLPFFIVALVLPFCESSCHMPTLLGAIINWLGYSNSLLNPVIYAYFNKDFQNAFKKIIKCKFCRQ
Outline: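 Competition binding against [3H]-8-OH-DPAT (85 Ci/mmol, 1.2 nM) using 11 dilutions of test compound. Receptor was cloned mammalian 5-HT1A expressed in CHO-K1 cells. IC50 from a one-site nonlinear least-squares fit, converted to Ki by Cheng-Prusoff. Ki reported ±SEM.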

[2] = Half-life time in rats; type: ADME, organism-based; conditions: rat, in vivo
Outline: (§1)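 Male Sprague-Dawley rats (300 g) sampled from arterial catheters 24 h after surgery over 10-24 h. Dosing was 5 µmol/kg iv and 40 µmol/kg po, with oral rats fasted 18 h. Parent drug in blood measured by GC/MS after pH 11 dichloromethane extraction with internal standard, samples run in duplicate. Availability from po/iv AUC ratio (n = 4).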

Felis catus [3] = assay: Maximum decrease in blood pressure observed following 1 mg/kg dose in anesthetized cat; type: functional; set-up: unit not given here
Outline: (§2)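 Adult cats (2.5-4.0 kg) anesthetized with ketamine 11 mg/kg im then chloralose 80 mg/kg iv. Animals paralyzed with gallamine, ventilated, and kept at 37-38 °C. Blood pressure recorded via femoral artery. Sympathetic activity quantified by cumulative integration. Increasing doses given iv cumulatively at 20-min intervals.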

Felis catus [4] = assay: Maximum decrease in sympathetic nerve discharge in anesthetized cat.; type: functional; outline: as §2
Felis catus [5] = assay: Percent arterial blood pressure at sympathetic nerve discharge in anesthetized cat; type: functional; outline: as §2
Felis catus [6] = assay: Inhibition of sympathetic nerve discharge (SND) in anesthetized cat; type: functional; outline: as §2
Mus musculus [7] = assay: Swimming activity of the treated mice/control mice at 39 umol/kg, sc; type: functional
Mus musculus [8] = assay: Swimming activity of the treated mice/control mice at 1.2 umol/kg, sc; type: functional
Mus musculus [9] = assay: Swimming activity of the treated mice/control mice at 12 umol/kg, sc (p < 0.001); type: functional
Mus musculus [10] = assay: Swimming activity of the treated mice/control mice at 3.9 umol/kg, sc (p < 0.001); type: functional
Rattus norvegicus [11] = assay: 5-HTP accumulation in corpus striatum of reserpinized rats following peroral administration; type: functional; conditions: po
Rattus norvegicus [12] = species on record: Rattus norvegicus; assay: Inhibition of 5-HT1A cell firing in rats; type: functional
Outline: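 Male Sprague-Dawley rats (280-330 g) under chloral hydrate anesthesia (400 mg/kg ip), drug given iv via femoral vein in distilled water. Dorsal raphe serotonergic neurons recorded extracellularly and confirmed histologically by dye deposit. Firing rate followed by integrated ratemeter.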

Rattus norvegicus [13] = assay: 5-HTP accumulation in corpus striatum of reserpinized rats following subcutaneous administration.; type: functional; conditions: sc
Rattus norvegicus [14] = assay: 5-HTP accumulation in hemispheres of reserpinized rats following peroral administration; type: functional; conditions: po
Rattus norvegicus [15] = assay: 5-HTP accumulation in hemispheres of reserpinized rats following subcutaneous administration.; type: functional; conditions: sc
Rattus norvegicus [16] = assay: 5-HTP accumulation in limbic system of reserpinized rats following peroral administration; type: functional; conditions: po
Rattus norvegicus [17] = assay: 5-HTP accumulation in limbic system of reserpinized rats following subcutaneous administration; type: functional; conditions: sc
Rattus norvegicus [18] = assay: In vivo motor activity at 12.5 umol/kg (po) in male rats expressed as accumulated counts/30 min (p < 0.001); type: functional
Rattus norvegicus [19] = assay: In vivo motor activity at 12.5 umol/kg (sc) in male rats expressed as accumulated counts/30 min (p < 0.001); type: functional
Mus musculus [20] = assay: Effect on hypothermia in mice following peroral administration; conditions: po
Mus musculus [21] = assay: Effect on hypothermia in mice following subcutaneous administration; conditions: sc
Rattus norvegicus [22] = assay: DOPA accumulation in corpus striatum of reserpinized rats following peroral administration at highest dose tested (50 umol/kg); Inactive; type: functional, organism-based
Rattus norvegicus [23] = assay: DOPA accumulation in corpus striatum of reserpinized rats following subcutaneous administration at highest dose tested (50 umol/kg); Inactive; type: functional, organism-based
Rattus norvegicus [24] = assay: DOPA accumulation in hemispheres of reserpinized rats following peroral administration at highest dose tested (50 umol/kg); Inactive; type: functional, organism-based
Rattus norvegicus [25] = assay: DOPA accumulation in hemispheres of reserpinized rats following subcutaneous administration at highest dose tested (50 umol/kg); Inactive; type: functional, organism-based
Rattus norvegicus [26] = assay: DOPA accumulation in limbic system of reserpinized rats following peroral administration at highest dose tested (50 umol/kg); Inactive; type: functional, organism-based
Rattus norvegicus [27] = assay: DOPA accumulation in limbic system of reserpinized rats following subcutaneous administration at highest dose tested (50 umol/kg); Inactive; type: functional, organism-based
Rattus norvegicus [28] = species on record: Rattus norvegicus; assay: Compound was tested for gross behavioral response in rats; full-blown 5-HT syndrome; type: functional, organism-based
Rattus norvegicus [29] = assay: Oral availability obtained from blood plasma levels of the parent compound following 5 umol /kg intravenous and 40 umol /kg peroral administration; type: functional, organism-based; outline: as §1
Rattus norvegicus [30] = assay: 5-HTP accumulation in corpus striatum of reserpinized rats following subcutaneous administration at highest dose tested (50 umol/kg); Inactive; type: functional, organism-based
Rattus norvegicus [31] = assay: 5-HTP accumulation in hemispheres of reserpinized rats following subcutaneous administration at highest dose tested (50 umol/kg); Inactive; type: functional, organism-based
Rattus norvegicus [32] = assay: 5-HTP accumulation in limbic system of reserpinized rats following subcutaneous administration at highest dose tested (50 umol/kg); Inactive; type: functional, organism-based
Rattus norvegicus [33] = species on record: Rattus norvegicus; assay: Compound was tested for gross behavioral response in rats; no change; type: functional, organism-based
[34] = Half-life in rats; type: ADME, organism-based; conditions: rat, in vivo; outline: as §1
Felis catus [35] = assay: Maximum decrease in sympathetic nerve discharge in anesthetized cat; type: functional
Outline: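 Cats (2.5-4.0 kg) anesthetized with ketamine 11 mg/kg im then chloralose 80 mg/kg iv, paralyzed with gallamine and ventilated, rectal temperature kept at 37-38 °C. Increasing iv doses given cumulatively at 20-min intervals; sympathetic activity quantified by cumulative integration and expressed as percent of control.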

Mus musculus [36] = assay: Swimming activity of the treated mice/control mice at 3.9 umol/kg, sc; type: functional
Rattus norvegicus [37] = assay: 5-HTP accumulation in corpus striatum of reserpinized rats following subcutaneous administration; type: functional; conditions: sc
Rattus norvegicus [38] = assay: 5-HTP accumulation in hemispheres of reserpinized rats following subcutaneous administration; type: functional; conditions: sc
Rattus norvegicus [39] = species on record: Rattus norvegicus; assay: Compound was tested for gross behavioral response in rats; partial 5-HT syndrome; type: functional, organism-based
Mus musculus [40] = assay: Swimming activity of the treated mice/control mice at 39 umol/kg, sc (p < 0.01); type: functional
Mus musculus [41] = assay: Swimming activity of the treated mice/control mice at 6.6 umol/kg, sc; type: functional
Rattus norvegicus [42] = assay: DOPA accumulation in limbic system of reserpinized rats following peroral administration at highest dose tested (50 umol/kg); Partially active; type: functional, organism-based
Rattus norvegicus [43] = assay: In vivo motor activity at 5 umol/kg (sc) in male rats expressed as accumulated counts/30 min (p < 0.001); type: functional
Rattus norvegicus [44] = assay: In vivo motor activity at 50 umol/kg (po) in male rats expressed as accumulated counts/30 min (p < 0.001); type: functional

Compound	Ki [1]	Max decrease (Felis catus [3])	Max decrease (Felis catus [4])	BP (Felis catus [5])	ED50 (Felis catus [6])	Swimming activity (Mus musculus [7])	Swimming activity (Mus musculus [9])	ED50 (Rattus norvegicus [11])	ED50 (Rattus norvegicus [12])	ED50 (Rattus norvegicus [14])	ED50 (Rattus norvegicus [16])	ED50 (Rattus norvegicus [17])	Accumulated counts/30 min (Rattus norvegicus [19])	ED50 (Mus musculus [20])	ED50 (Mus musculus [21])	NA (Rattus norvegicus [23])	NA (Rattus norvegicus [25])	ED50 (Rattus norvegicus [23])	ED50 (Rattus norvegicus [25])	ED50 (Rattus norvegicus [27])	further results
CCCN1CC[C@H]2c3c(cccc3C(N)=O)CC[C@H]21 (stereo in doubt; (-)-3a) [listing 1 of 2 here]	1.9 nM	52	0	83%	0.049 µmol/kg	1.1	7.1	< 0.2 µmol/kg	0.023 µmol/kg	0.28 µmol/kg	0.23 µmol/kg	0.28 µmol/kg	249	2.8 µmol/kg	0.4 µmol/kg	–	–	–	–	–	half-life [2]: 2 h; Swimming activity (Mus musculus [8]): 1.5; Swimming activity (Mus musculus [10]): 4.7; ED50 (Rattus norvegicus [13]): 0.07 µmol/kg; ED50 (Rattus norvegicus [15]): 0.32 µmol/kg; Accumulated counts/30 min (Rattus norvegicus [18]): 173
CCCN1CC[C@H]2c3c(cccc3C(N)=O)CC[C@H]21 (stereo in doubt; (-)-3a) [listing 2 of 2 here]	–	–	–	–	–	–	–	–	–	–	–	–	–	–	–	inactive	inactive	–	–	–	NA (Rattus norvegicus [22]): inactive; NA (Rattus norvegicus [24]): inactive; NA (Rattus norvegicus [26]): inactive; NA (Rattus norvegicus [27]): inactive; Response (Rattus norvegicus [28]): Active; bioavailability (Rattus norvegicus [29]): 46%
CCCN1CCC2c3c(cccc3C(N)=O)CC[C@@H]21 (single isomer, unassigned; (+)-3b)	–	–	–	–	–	–	–	–	–	–	–	–	–	–	–	–	–	inactive	inactive	inactive	ED50 (Rattus norvegicus [30]): inactive; ED50 (Rattus norvegicus [31]): inactive; ED50 (Rattus norvegicus [32]): inactive; Response (Rattus norvegicus [33]): inactive
CCCN1CCC2c3c(cccc3C(N)=O)CCC21 (racemic)	2.9 nM	63	–	82%	0.1 µmol/kg	2.9	6.6	–	0.009 µmol/kg	–	–	0.93 µmol/kg	88	28 µmol/kg	3.8 µmol/kg	inactive	inactive	–	–	–	half-life [34]: 1.5 h; Max decrease (Felis catus [35]): 33; Swimming activity (Mus musculus [36]): 1.2; ED50 (Rattus norvegicus [37]): 0.95 µmol/kg; ED50 (Rattus norvegicus [38]): 1.25 µmol/kg; NA (Rattus norvegicus [27]): inactive; Response (Rattus norvegicus [39]): Partially active; bioavailability (Rattus norvegicus [29]): 70%
CCCN1CCC2c3c(cccc3C(N)=O)CC[C@@H]21 (single isomer, unassigned; (+)-3a)	–	–	–	–	–	–	–	–	–	–	–	–	–	–	–	–	–	inactive	inactive	inactive	Response (Rattus norvegicus [39]): Partially active
O=C(NCCN1CCN(c2cccc3c2OCC(CO)O3)CC1)c1ccc(F)cc1 (single isomer, unassigned; (+))	2.9 nM	55	2	79%	0.14 µmol/kg	–	–	0.27 µmol/kg	0.16 µmol/kg	0.36 µmol/kg	0.36 µmol/kg	0.63 µmol/kg	–	1.6 µmol/kg	0.16 µmol/kg	–	–	inactive	inactive	inactive	Swimming activity (Mus musculus [40]): 3.3; Swimming activity (Mus musculus [41]): 0.6; ED50 (Rattus norvegicus [42]): Weak activity; ED50 (Rattus norvegicus [37]): 0.55 µmol/kg; ED50 (Rattus norvegicus [38]): 0.63 µmol/kg; ED50 (Rattus norvegicus [22]): inactive; ED50 (Rattus norvegicus [24]): inactive; Accumulated counts/30 min (Rattus norvegicus [43]): 84; Accumulated counts/30 min (Rattus norvegicus [44]): 135; Response (Rattus norvegicus [28]): Active
